According to paper PMC9091619 (RSC Advances, 2018):
Read-outs that look alike come from different tables or passages of the source.

Key:
[1] = system: A-549 (lung cancer) cells; assay: In vitro cytotoxicity, MTT/MTS cell viability assay, A-549; assay type: cell-based, human; settings: read-out: IC50 ± SD, A-549
Procedure, shortened: (§1)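 Human cancer lines from ATCC, grown in RPMI-1640 or DMEM with 10% FBS at 37 °C, 5% CO2. Seeding at 1 × 10^5 cells per mL: adherent cells 12 h before dosing, suspension cells at dosing. 48 h exposure to graded concentrations, in triplicate; cisplatin and paclitaxel as positive controls. MTS added for 4 h at 37 °C, lysis in 20% SDS–50% DMF, OD 490 nm. IC50 by Reed and Muench's method.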

[2] = system: HL-60 (leukemia) cells; assay: In vitro cytotoxicity, MTT/MTS cell viability assay, HL-60; assay type: cell-based, human; settings: read-out: IC50 ± SD, HL-60
Procedure, shortened: as §1

[3] = system: SW480 (colon cancer) cells; assay: In vitro cytotoxicity, MTT/MTS cell viability assay, SW480; assay type: cell-based, human; settings: read-out: IC50 ± SD, SW480
Procedure, shortened: as §1

[4] = system: MCF-7 (breast cancer) cells; assay: In vitro cytotoxicity, MTT/MTS cell viability assay, MCF-7; assay type: cell-based, human; settings: read-out: IC50 ± SD, MCF-7
Procedure, shortened: as §1

[5] = system: five human cancer cell lines (HL-60, SMMC-7721, A-549, MCF-7 and SW480); assay: Cytotoxicity against the panel of five tested cancer cell lines; assay type: cell-based; settings: for IC50: Homo sapiens, read-out: IC50 against all the tested cancer cell lines; for cytotoxicity against the tested cancer cell lines (in words): five tested cancer cell lines
Procedure, shortened: as §1

[6] = system: SMMC-7721 (hepatoma cells); assay: In vitro cytotoxicity, MTT/MTS cell viability assay, SMMC-7721; assay type: cell-based, human; settings: read-out: IC50 ± SD, SMMC-7721
Procedure, shortened: as §1

[7] = system: human normal pulmonary epithelial cells (BEAS-2B); assay: Growth inhibitory effect on normal cells, BEAS-2B; assay type: cell-based; settings: for IC50: read-out: IC50 ± SD, BEAS-2B

Compound	IC50 ([1]; Homo sapiens, A549, 48 h)	IC50 ([2]; Homo sapiens, HL-60, 48 h)	IC50 ([3]; Homo sapiens, SW480, 48 h)	IC50 ([4]; Homo sapiens, MCF7, 48 h)	IC50 [5]	IC50 ([6]; Homo sapiens, SMMC-7721, 48 h)	toxicity to BEAS-2B cells (in words) ([7]; BEAS-2B normal cells)	IC50 ([7]; Homo sapiens, BEAS-2B)	cytotoxicity against the tested cancer cell lines (in words) [5]	IC50 ([1]; A-549 cells, 48 h exposure)	IC50 ([2]; HL-60 cells, 48 h exposure)	IC50 ([3]; SW480 cells, 48 h exposure)	IC50 ([4]; MCF-7 cells, 48 h exposure)	IC50 ([7]; BEAS-2B normal pulmonary epithelial cells)	IC50 ([6]; SMMC-7721 cells, 48 h exposure)
COc1c(O)cc2oc3cc(O)c(CC=C(C)C)c(O)c3c(=O)c2c1CC1OC1(C)C (stereo not drawn) [Compound 2l, 1-((3,3-Dimethyloxiran-2-yl)methyl)-3,6,8-trihydroxy-2-methoxy-7-(3-methylbut-2-en-1-yl)-9H-xanthen-9-one]	> 40 µM	> 40 µM	> 40 µM	> 40 µM	> 40 µM	> 40 µM	–	–	–	–	–	–	–	–	–
COc1c(O)cc2oc3cc(O)c(CCC(C)C)c(O)c3c(=O)c2c1CC(O)C(C)(C)O (stereo not drawn) [Compound 2e, 1,3,6-Trihydroxy-2-isopentyl-7-methoxy-8-(2,3-dihydroxy-3-methylbutyl)-9H-xanthen-9-one]	> 40 µM	18.7 ± 0.23 µM	> 40 µM	> 40 µM	–	> 40 µM	non-cytotoxic	> 40 µM	–	–	–	–	–	–	–
COc1c(O)cc2oc3cc(O)c(CCC(C)(C)O)c(O)c3c(=O)c2c1CC=C(C)C [Compound 2n, 1,3,6-Trihydroxy-2-(3-hydroxy-3-methylbutyl)-7-methoxy-8-(3-methylbut-2-en-1-yl)-9H-xanthen-9-one]	17 ± 0.77 µM	14.4 ± 0.05 µM	22.7 ± 2.35 µM	24.6 ± 0.47 µM	–	26.3 ± 1.04 µM	–	29.3 ± 1.02 µM	slightly decreased activity or comparative activity	–	–	–	–	–	–
Mangostanin [Compound 2m]	–	–	–	–	–	–	–	–	slightly decreased activity or comparative activity	> 40 µM	> 40 µM	> 40 µM	> 40 µM	–	–
O=c1c2ccc(O)cc2oc2cc(O)cc(O)c12 [Compound 2u, 1,3,6-Trihydroxy-9H-xanthen-9-one]	> 40 µM	> 40 µM	> 40 µM	> 40 µM	–	> 40 µM	–	–	–	–	–	–	–	–	–
COc1c(O)cc2oc3cc(O)c(CC(O)C(C)(C)O)c(O)c3c(=O)c2c1CC=C(C)C (stereo not drawn) [Compound 2a, 1,3,6-Trihydroxy-2-(2,3-dihydroxy-3-methylbutyl)-7-methoxy-8-(3-methyl-2-butenyl)xanthone]	19.8 ± 1.42 µM	18.2 ± 0.48 µM	> 40 µM	23.7 ± 0.64 µM	–	23.4 ± 1.29 µM	–	18.3 ± 0.51 µM	slightly decreased activity or comparative activity	–	–	–	–	–	–
COc1cccc2c1C(=O)c1c(O)c3c(c(O)c1C2=O)C[C@@](O)(C(=O)CO)C[C@@H]3O[C@H]1C[C@H](N)[C@H](O)[C@H](C)O1 [ADM, Adriamycin, reference compound]	0.3 ± 0.01 µM	0.14 µM	0.11 ± 0.01 µM	0.9 ± 0.02 µM	–	0.9 ± 0.03 µM	–	> 40 µM	–	–	–	–	–	–	–
N.N.[Cl][Pt][Cl] [DDP, Cisplatin, reference compound]	–	–	–	–	–	–	–	–	–	13.8 ± 0.74 µM	3.19 ± 0.18 µM	14.8 ± 2.15 µM	28.4 ± 3.71 µM	> 40 µM	18 ± 0.49 µM
COc1c(O)cc2oc3cc(O)c(CC=C(C)C)c(O)c3c(=O)c2c1CC(O)C(C)(C)O (stereo not drawn) [Compound 2b, 1,3,6-Trihydroxy-2-(3-methyl-2-butenyl)-7-methoxy-8-(2,3-dihydroxy-3-methylbutyl)xanthone]	> 40 µM	> 40 µM	> 40 µM	> 40 µM	> 40 µM	> 40 µM	–	–	–	–	–	–	–	–	–
COc1cc2oc3cc(OC)c(OC)c(CC=C(C)C)c3c(=O)c2c(OC)c1CC(OC)C(C)(C)OC (stereo not drawn) [Compound 2i, 2-(2,3-Dimethoxy-3-methylbutyl)-1,3,6,7-tetramethoxy-8-(3-methylbut-2-en-1-yl)-9H-xanthen-9-one]	> 40 µM	> 40 µM	> 40 µM	> 40 µM	–	> 40 µM	–	–	disappearance of cytotoxicity	–	–	–	–	–	–
COc1c(O)cc2oc3cc(O)c(CC(O)C(C)(C)O)c(O)c3c(=O)c2c1CCC(C)C (stereo not drawn) [Compound 2d, 1,3,6-Trihydroxy-2-(2,3-dihydroxy-3-methylbutyl)-7-methoxy-8-isopentyl-9H-xanthen-9-one]	36 ± 0.99 µM	21.6 ± 2.41 µM	> 40 µM	> 40 µM	–	26.9 ± 3.75 µM	–	> 40 µM	slightly decreased activity or comparative activity	–	–	–	–	–	–
COc1c(O)cc2oc3cc(O)c(CC(O)C(C)(C)O)c(O)c3c(=O)c2c1CC(O)C(C)(C)O (stereo not drawn) [Compound 2c, 1,3,6-Trihydroxy-7-methoxy-2,8-bis(2,3-dihydroxy-3-methylbutyl)-9H-xanthen-9-one]	> 40 µM	> 40 µM	> 40 µM	> 40 µM	> 40 µM	> 40 µM	–	–	completely disappeared	–	–	–	–	–	–
COc1cc2oc3cc(OC)c(OC)c(CCC(C)C)c3c(=O)c2c(OC)c1CC(OC)C(C)(C)OC (stereo not drawn) [Compound 2j, 2-(2,3-Dimethoxy-3-methylbutyl)-8-isopentyl-1,3,6,7-tetramethoxy-9H-xanthen-9-one]	> 40 µM	> 40 µM	> 40 µM	> 40 µM	–	> 40 µM	–	–	disappearance of cytotoxicity	–	–	–	–	–	–
